Active and inactive are the calls of the source. No cut-off for these calls is given here.

The nature of assay [1]: Potentiation of cetuximab-induced cytotoxicity in human MDA468 cells assessed as lysis at 5 uM by ADCC assay. The assay is classed as functional, MDA-MB-468. The method in brief: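 Effector cells were nonadherent PBLs from human PBMCs, preincubated 24 h with or without 5 μM test agent. MDA468 targets were loaded with BATDA, treated with or without cetuximab (10 μg/ml), and mixed with effectors at varying ratios for 2 h at 37°C. Lysis was read by europium fluorescence in the supernatant.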

Assay [2] relates to HUVEC. The experiment in a line: Inhibition of adhesion to matrix in HUVEC at 1 uM by cell adhesion assay. The class given is functional, cell-based. To be noted: Homo sapiens. The method, boiled down: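 Wells were precoated for 1 h with Matrigel (1 mg/ml) or 0.1% BSA in serum-free medium as a negative control. HUVEC (20,000 per well) were then plated in serum-free medium with or without 1 μM test agent, and adherent cells were quantified.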

Assay [3] relates to HUVEC. Description: Inhibition of migration in HUVEC at 1 uM by wound healing assay. The assay is classed as functional, cell-based. To be noted: Homo sapiens.
Assay [4] relates to HUVEC. The experiment in a line: Inhibition of VEGF-stimulated capillary tube formation in HUVEC at 1 uM. To be noted: Homo sapiens. The assay is classed as functional, cell-based. The method in brief: (§1)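 HUVEC (4 × 10^5) in RPMI 1640 were seeded on solidified Matrigel (prepared 30 min at 37°C), with or without 1 μM test agent. Cultures were kept at 37°C and photographed at 0 and 24 h to assess capillary tube and network formation.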

Assay [5] relates to HUVEC. The experiment in a line: Inhibition of VEGF-stimulated network formation in HUVEC at 1 uM. The assay is classed as functional, cell-based. To be noted: Homo sapiens. The method in brief: as §1
Assay [6] has as its system Homo sapiens. The experiment in a line: Antitumor activity against human GEO tumor xenografted BALB/c mouse at 1 mg/kg, ip three times a week for 4 weeks measured after 8 weeks. The assay is classed as functional, organism-based. More on the design: dose 1 mg/kg. The method, boiled down:
(§2)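 Athymic nude mice, five weeks old, received s.c. GEO, LS174T or GEO-CR colon cancer cells (10^7 per mouse) in Matrigel. Tumors were detected after 7 days and groups of 10 were randomized. Dosing was i.p. at 1 mg/kg three times per week for 4 weeks. Tumor volume = π/6 × larger diameter × (smaller diameter)². Groups were compared by Student's t test.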
For orientation: A xenograft is tissue or cells of one species grown in another, often human tumour cells in immunodeficient mice.

Assay [7] has as its system Homo sapiens. Description: Potentiation of bevacizumab-induced antitumor activity against human GEO tumor xenografted BALB/c mouse at 1 mg/kg, ip three times a week for 4 weeks measured after 8 weeks. The class given is functional, organism-based. More on the design: dose 1 mg/kg. The method, boiled down: (§3)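 Athymic nude mice, five weeks old, received s.c. GEO, LS174T or GEO-CR cells (10^7 per mouse) in Matrigel and were randomized at day 7, 10 per group. Dosing was i.p. 1 mg/kg three times weekly plus i.p. bevacizumab 5 mg/kg twice weekly, on days 7–11, 14–18 and 21–25; only the first agent continued on days 28–32. Tumor volume = π/6 × larger × (smaller diameter)². Analysis was by Student's t test.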

Assay [8] deals with LS174T. The experiment in a line: Antitumor activity against human LS174T tumor xenografted BALB/c mouse assessed as tumor volume at 1 mg/kg, ip three times a week for 4 weeks measured after 8 weeks. The class given is functional. As to conditions: route intraperitoneal. The method in brief: as §2
The test system of assay [9] is LS174T. The experiment in a line: Potentiation of bevacizumab-induced antitumor activity against human LS174T tumor xenografted BALB/c mouse at 1 mg/kg, ip three times a week for 4 weeks measured after 8 weeks. The assay is classed as functional. To be noted: route intraperitoneal. The method, boiled down: as §3
Assay [10] has as its system Homo sapiens. The experiment in a line: Inhibition of total amount of MAPK and Akt in human GEO tumor xenografts in BALB/c mouse at 1 mg/kg, ip three times a week for 4 weeks measured after 8 weeks by ELISA. The assay is classed as functional, organism-based. More on the design: dose 1 mg/kg.
In assay [11] the test system is Homo sapiens. The experiment in a line: Inhibition of activated form of pMAPK expression in human GEO tumor xenografts in BALB/c mouse at 1 mg/kg, ip three times a week for 4 weeks measured after 8 weeks by ELISA. The assay is classed as functional, organism-based. More on the design: dose 1 mg/kg.
The test system of assay [12] is Homo sapiens. The experiment in a line: Inhibition of activated form of pAkt expression in human GEO tumor xenografts in BALB/c mouse at 1 mg/kg, ip three times a week for 4 weeks measured after 8 weeks by ELISA. The assay is classed as functional, organism-based. More on the design: dose 1 mg/kg.
Assay [13] relates to Homo sapiens. The experiment in a line: Inhibition of activated form of VEGF expression in human GEO tumor xenografts in BALB/c mouse at 1 mg/kg, ip three times a week for 4 weeks measured after 8 weeks by ELISA. The class given is functional, organism-based. More on the design: dose 1 mg/kg.
Assay [14] concerns Homo sapiens. Description: Potentiation of bevacizumab-induced inhibition of activated form of pMAPK expression in human GEO tumor xenografts in BALB/c mouse at 1 mg/kg, ip three times a week for 4 weeks measured after 8 weeks by ELISA. The assay is classed as functional, organism-based. More on the design: dose 1 mg/kg.
Assay [15] has as its system Homo sapiens. Description: Potentiation of bevacizumab-induced inhibition of activated form of pAkt expression in human GEO tumor xenografts in BALB/c mouse at 1 mg/kg, ip three times a week for 4 weeks measured after 8 weeks by ELISA. The class given is functional, organism-based. Also noted: dose 1 mg/kg.
Assay [16] concerns Homo sapiens. The experiment in a line: Potentiation of bevacizumab-induced inhibition of activated form of VEGF expression in human GEO tumor xenografts in BALB/c mouse at 1 mg/kg, ip three times a week for 4 weeks measured after 8 week by ELISA. The assay is classed as functional, organism-based. Also noted: dose 1 mg/kg.
Assay [17] relates to Homo sapiens. Description: Inhibition of hVEGF level in human GEO tumor xenografts in BALB/c mouse at 1 mg/kg, ip three times a week for 4 weeks measured after 8 weeks by ELISA. The class given is functional, organism-based. Also noted: dose 1 mg/kg. The method in brief:
(§4)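 Serum was taken from killed xenograft-bearing mice and assayed by sandwich ELISA. Plates were coated overnight at 4°C with anti-hVEGF or anti-mVEGF polyclonal antibody (1 μg/ml in PBS, pH 7.5), with avidin–biotinylated HRP detection and absorbance read at 490 nm. Concentrations came from linear regression of recombinant hVEGF or mVEGF standard curves.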

In assay [18] the test system is Homo sapiens. The experiment in a line: Potentiation of bevacizumab-induced inhibition of hVEGF level in human GEO tumor xenografts in BALB/c mouse at 1 mg/kg, ip three times a week for 4 weeks measured after 8 weeks by ELISA. The assay is classed as functional, organism-based. More on the design: dose 1 mg/kg. The method in brief:
as §4

Assay [19] has as its system Homo sapiens. The experiment in a line: Inhibition of mVEGF level in human GEO tumor xenografted in BALB/c mouse at 1 mg/kg, ip three times a week for 4 weeks measured after 8 weeks by ELISA. The assay is classed as functional, organism-based. Also noted: dose 1 mg/kg. The method, boiled down: as §4
Assay [20] relates to Homo sapiens. Description: Potentiation of bevacizumab-induced inhibition of mVEGF level in human GEO tumor xenografted in BALB/c mouse at 1 mg/kg, ip three times a week for 4 weeks measured after 8 weeks by ELISA. The assay is classed as functional, organism-based. Also noted: dose 1 mg/kg. The method in brief:
as §4

The test system of assay [21] is Homo sapiens. The experiment in a line: Antitumor activity in cetuximab-resistant human GEO-CR tumor xenografted BALB/c mouse at 1 mg/kg, ip administered 3 times per week for 4 weeks. More on the design: dose 1 mg/kg. The class given is functional, organism-based. The method, boiled down: as §2
Assay [22] in a line: Potentiation of bevacizumab-induced antitumor activity in cetuximab-resistant human GEO-CR tumor xenografted BALB/c mouse assessed tumor volume at 1 mg/kg, ip. The class given is functional. To be noted: route intraperitoneal. The method in brief: as §3
For assay [23], the system named is LS174T. The experiment in a line: Potentiation of bevacizumab-induced antitumor activity against human LS174T tumor xenografted BALB/c mouse assessed as induction of necrosis at 1 mg/kg, ip three times for week for 4 weeks measured after 8 weeks. The assay is classed as functional. As to conditions: route intraperitoneal. The method in brief:
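LS174T s.c. xenografts (10^7 cells in Matrigel) in nude mice received the combined i.p. schedule (1 mg/kg three times weekly plus bevacizumab 5 mg/kg twice weekly). Necrosis was judged by pathological and immunohistochemical analysis of formalin-fixed paraffin sections (5 μm).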

Turning to `Cc1cn([C@H]2C[C@H](OP(O)(=S)OC[C@H]3O[C@@H](n4ccc(N)nc4=O)[C@H](O)[C@@H]3OP(O)(=S)OC[C@H]3O[C@@H](n4cc(C)c(=O)[nH]c4=O)C[C@@H]3OP(O)(=S)OC[C@H]3O[C@@H](n4cnc5c(=O)nc(N)[nH]c54)[C@H](O)[C@@H]3OP(O)(=S)OC[C@H]3O[C@@H](n4cnc5c(N)ncnc54)[C@H](O)[C@@H]3OP(O)(=S)OC[C@H]3O[C@@H](n4ccc(N)nc4=O)[C@H](O)[C@@H]3OP(O)(=S)OC[C@H]3O[C@@H](n4ccc5c(=O)nc(N)[nH]c54)C[C@@H]3OP(O)(=S)OC[C@H]3O[C@@H](n4cc(C)c(=O)[nH]c4=O)C[C@@H]3OP(O)(=S)OC[C@H]3O[C@@H](n4cc(C)c(=O)[nH]c4=O)C[C@@H]3OP(O)(=S)OC[C@H]3O[C@@H](n4ccc(N)nc4=O)[C@H](O)[C@@H]3OP(O)(=S)OC[C@H]3O[C@@H](n4cc(C)c(=O)[nH]c4=O)C[C@@H]3OP(O)(=S)OCC(O)COP(O)(=S)O[C@H]3C[C@H](n4cc(C)c(=O)[nH]c4=O)O[C@@H]3COP(O)(=S)O[C@H]3[C@@H](O)[C@H](n4ccc(=N)[nH]c4=O)O[C@@H]3COP(O)(=S)O[C@H]3C[C@H](n4cc(C)c(=O)[nH]c4=O)O[C@@H]3COP(O)(=S)O[C@H]3C[C@H](n4cc(C)c(=O)[nH]c4=O)O[C@@H]3COP(O)(=S)O[C@H]3C[C@H](n4ccc5c(=O)nc(N)[nH]c54)O[C@@H]3COP(O)(=S)O[C@H]3[C@@H](O)[C@H](n4ccc(N)nc4=O)O[C@@H]3COP(O)(=S)O[C@H]3[C@@H](O)[C@H](n4cnc5c(N)ncnc54)O[C@@H]3COP(O)(=S)O[C@H]3[C@@H](O)[C@H](n4cnc5c(=O)nc(N)[nH]c54)O[C@@H]3COP(O)(=S)O[C@H]3C[C@H](n4cc(C)c(=O)[nH]c4=O)O[C@@H]3COP(O)(=S)O[C@H]3[C@@H](O)[C@H](n4ccc(N)nc4=O)O[C@@H]3COP(O)(=S)O[C@H]3C[C@H](n4cc(C)c(=O)[nH]c4=O)O[C@@H]3CO)[C@@H](CO)O2)c(=O)[nH]c1=O` (stereo partly drawn), the Activity in [1] worked out at 60%; in assay [8] it was 1.6 cm3; in assay [9], 95%; in [22], 0.15 cm3; in [23] it was 90%. In addition, the outcome in assay [2], in assay [3], in assay [4], in [5], in assay [6] and in assay [7] was Active. In addition, the result in assay [11], in assay [12], in assay [13], in assay [14], in assay [15] and in assay [16] was Active. The outcome in assay [17] and in assay [18] was Active. For the same compound, the outcome in [10], in [19], in assay [20] and in assay [21] was inactive.
